High-throughput results as filed in PubChem BioAssay.
The list is not random: actives were taken first. Their share in the collection is about 3.7%.
KCNQ1 pot – human KCNQ1 channel potentiation or activation | CHO-K1 KCNQ1, thallium flux FluxOR fluorescence; active compounds read high | B-score at 10 µM | actives 0.35% (n = 310,000);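 active = fluorescence ratio B-score, a plate-corrected score, at least three library SD, with initial intensity B-score within 5 SD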
Target sequence (P51787 whole entry, looked up): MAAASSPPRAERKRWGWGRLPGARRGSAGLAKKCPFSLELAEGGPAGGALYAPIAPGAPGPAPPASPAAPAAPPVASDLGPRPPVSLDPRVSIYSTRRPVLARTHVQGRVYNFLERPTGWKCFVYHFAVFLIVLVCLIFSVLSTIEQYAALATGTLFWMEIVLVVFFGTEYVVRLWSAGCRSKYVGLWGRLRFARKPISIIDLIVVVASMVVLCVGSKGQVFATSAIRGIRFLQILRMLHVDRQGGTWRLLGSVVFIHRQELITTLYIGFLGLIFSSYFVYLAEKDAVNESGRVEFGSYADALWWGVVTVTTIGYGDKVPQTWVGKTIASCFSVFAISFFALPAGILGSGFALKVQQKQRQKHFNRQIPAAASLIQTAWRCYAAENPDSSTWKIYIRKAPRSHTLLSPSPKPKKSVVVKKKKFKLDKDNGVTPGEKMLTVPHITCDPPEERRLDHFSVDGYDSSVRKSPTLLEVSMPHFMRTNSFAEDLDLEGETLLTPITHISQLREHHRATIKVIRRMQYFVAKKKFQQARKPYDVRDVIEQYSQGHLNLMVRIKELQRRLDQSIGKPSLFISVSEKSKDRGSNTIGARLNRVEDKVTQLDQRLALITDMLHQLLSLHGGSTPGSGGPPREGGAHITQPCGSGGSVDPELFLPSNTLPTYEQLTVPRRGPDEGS
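Medium – assay buffer, equal DMSO in all wells · Material – CHO-K1 cell line with stable KCNQ1 potassium channel expression · Signal – kinetic FluxOR thallium fluorescence, 10-s 1-Hz baseline, 110-s post-stimulus read · Compound – single concentration per compound, DMSO matched to controls · Schedule – 37 °C overnight plating, 90-min dark dye load, 20-min compound pretreatment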
KCNK3 inh – human KCNK3 channel inhibition, primary screen; O14649; CHO-KCNK3 thallium flux, FluxOR fluorescence; active compounds read low; B-score at 10 µM; actives 0.84% (n = 340,000);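 active = B-score under library mean minus 4 SD, starting fluorescence ratio at most library mean plus 5 SD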;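 note: more negative B-score means stronger inhibition of thallium flux through KCNK3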
hERG rescue – hERG (human) protection from proarrhythmic block; activation (rescue from dofetilide block), less the hit threshold, % at 10 µM; actives 0.51% (n = 310,000); Q12809; CHO-hERG, FluxOR thallium flux, dofetilide IC70 present;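 active = activation above the mean of controls blocked by dofetilide plus 5 SD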;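 note: thallium influx through hERG after potassium depolarization seen as dye fluorescence rise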
KCNQ1 block – human KCNQ1 channel inhibition; P51787; CHO-K1 KCNQ1, FluxOR thallium flux fluorescence; active compounds read high; B-score at 10 µM; actives 1.3% (n = 310,000);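 active = compounds whose thallium flux B-score, printed positive for inhibition, exceeds three library SD while starting fluorescence stays within three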;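 note: channel opened by potassium depolarization with thallium stimulus after 20 min compound exposure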
Kir21 block – Kir2.1 (mouse) channel inhibition. P35561. HEK293-Kir2.1, FluxOR thallium flux fluorescence; active compounds read low. B-score at 10 µM. actives 0.85% (n = 310,000);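 active = fluorescence ratio B-score at or below minus 3 SD of library scores, with starting-brightness B-score within 2 SD, cut at about -4.2 in these data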;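 note: channel flux triggered by added potassium and thallium sulfate stimulus; B-score of peak minus minimum fluorescence over baseline after thallium stimulus; more negative B-score means stronger Kir2.1 block with less thallium influx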
KCNK9 inh – human KCNK9 channel inhibition | Q9NPC2 | HEK293 KCNK9, FluxOR thallium flux fluorescence; active compounds read low | AID 488922 | B-score at 10 µM | actives 1.2% (n = 310,000);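 active = ratio B-score over 3 SD below the library mean, with starting fluorescence within 5 SD of its mean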;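 note: negative B-score means less thallium flux so channel inhibition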
Starred values were filed as active, the others as inactive; i = inactive; . = no result shown.

SMILES | KCNQ1 pot | KCNK3 inh | hERG rescue | KCNQ1 block | Kir21 block | KCNK9 inh
COc1ccc(C(=O)CC(=O)c2ccccc2)cc1 | i | i | -8 | i | -0.27 | i
Cc1c(C(=O)Nc2ccc(F)c(F)c2)oc2ccc(S(=O)(=O)N3CCCCC3)cc12 | i | -10* | -4 | i | 0.59 | i
Fc1cccc2sc(Nc3nnc(-c4ccccc4)o3)nc12 | 66* | i | 51* | i | -1.3 | i
Cc1nn(CC(=O)NC(=O)NC2CCCCC2C)c(=O)c(C#N)c1C (configuration not stated) | i | i | -23 | i | -0.18 | i
CC1CCN(CC(=O)N2CCCc3c2c(=O)oc2ccc(OCc4ccccc4)cc32)CC1 | i | i | -9 | i | -0.52 | i
O=C(Cn1c(=O)oc2cc(S(=O)(=O)N3CCCCC3)ccc21)N1CCCCC1 | i | i | -6 | i | 1.1 | i
COc1ccc(CCNC(=O)C(C)Sc2ccc(C)cc2)cc1OC (configuration not stated) | i | i | -4 | i | -4 | i
O=C(NNC(=S)NC1CCCCC1)c1ccccc1Br | i | i | -6 | i | -0.05 | i
COc1ccc(Cl)cc1NS(=O)(=O)c1cccc(C(=O)NCC(C)(C)N2CCOCC2)c1 | . | -9* | . | . | . | .
O=C(Cn1cccc1C(=O)c1ccccc1)NCCC1=CCCCC1 | i | i | -4 | i | -6.8* | i
O=C1C(Cl)=C(N2CCC(C(=O)O)CC2)C(=O)c2ccccc21 | i | i | -20 | 6* | -0.09 | i
Cc1ccc(NC(=O)CSc2ncccn2)cc1S(=O)(=O)N1CCOCC1 | . | i | . | . | . | .
CC(=O)Nc1ccc(S(=O)(=O)NCCC(=O)OCc2nc(N)nc(Nc3ccccc3C)n2)cc1 | i | i | -11 | i | 1.1 | i
O=C(COc1ccc(Br)cc1Cl)NC1CCN(Cc2ccccc2)CC1 | i | i | -13 | i | -10* | i
Cc1ccc2c(c1)N(C(=O)CCC(=O)NC1CCN(Cc3ccccc3)CC1)CC(C)O2 (configuration not stated) | i | i | -9 | i | 1 | i
COc1ccc(-c2nn(-c3ccccc3)cc2/C=C/C(=O)NCCCn2ccnc2)cc1OC | i | i | -36 | 7* | -2.9 | i
COC(=O)c1sc(-c2cccs2)cc1N | i | i | -3 | i | 0.36 | i
CCc1ccc(S(=O)(=O)NCCc2cn3ccc(C)cc3n2)s1 | i | i | -7 | i | -8.8* | i
N#Cc1nc(Cc2cccc3ccccc23)oc1N1CCCCC1 | i | i | -8 | 6* | 0.02 | i
COc1ccc(OCc2ccc(C(=O)NN)cc2)cc1 | i | i | -9 | i | -0.84 | i
C=CCSC1=N/C(=C\c2cc(OCC)c(OC(C)=O)c([N+](=O)[O-])c2)C(=O)S1 | i | i | -17 | 9* | 0.02 | i
CCOC(=O)C1=C(COC(=O)c2nc(Cl)ccc2Cl)NC(=O)NC1C (configuration not stated) | . | i | . | . | . | .
S=c1[nH]cnc2scc(-c3ccc(Cl)cc3)c12 | 19* | i | 23* | i | -0.01 | i
O=C(N/C(=C/c1ccco1)C(=O)N1CCOCC1)c1ccccc1Br | i | i | -4 | i | 2.1 | i
CCOC(=O)C1=C(C)N(c2ccccc2)C(=O)/C1=C\c1ccc(O)c(OC)c1 | i | i | -5 | i | 1.4 | -6.8*
SMILES | KCNQ1 pot | KCNK3 inh | hERG rescue | KCNQ1 block | Kir21 block | KCNK9 inh
CCCC(=O)Nc1cccc(S(=O)(=O)N(C)c2ccccc2)c1 | i | i | -9 | i | 0.39 | i
CCn1c(C)c(C)c2cc(C(=O)NCCN3CCCCCC3)ccc21 | i | i | -9 | i | -1.5 | i
COc1cccc(N2C(=O)CC(N3CCC(c4nc5ccccc5[nH]4)CC3)C2=O)c1 (configuration not stated) | i | i | -23 | i | 0.04 | i
O=C(Nc1ccccc1N1CCN(c2ccc(F)cc2)CC1)C1CCCCC1 | i | i | -7 | i | 0.84 | -6.7*
CCCCn1c(N)c(N(CC(C)C)C(=O)c2c(-c3ccccc3)noc2C)c(=O)[nH]c1=O | . | i | . | . | . | .
CN1CCN(CCCNC(=O)c2ccc(/C=C3\Sc4ccccc4N(Cc4ccccc4F)C3=O)cc2)CC1 | i | i | -39 | i | -0.9 | i
C=CCNC(=O)C(C#N)c1nc2ccccc2nc1N1CCCCCC1 (configuration not stated) | i | i | -12 | 6* | 2.3 | i
Cc1cc(C)n(S(=O)(=O)c2ccc(C)c(C)c2)n1 | i | i | -4 | i | 0.61 | i
O=C(Nc1ccccc1N1CCN(c2ccc(F)cc2)CC1)C12CC3CC(CC(C3)C1)C2 | i | i | -9 | i | -1.4 | -7*
Cc1[nH]n(-c2ccc(F)cc2)c(=O)c1/C=N/c1sc2c(c1C#N)CCCC2 | 34* | i | 20* | i | -0.01 | i
CCCC/C(O)=C1\C(=O)CCCC1=NCCc1c(C)[nH]c2ccccc12 | i | i | -6 | i | -4.4* | i
COc1ccc(Cl)cc1CN1CCN(c2nc(C)cc(C)c2C#N)CC1 | i | -9.6* | -12 | i | -2.6 | i
CC[C@]12c3[nH]c4cc(-c5ccco5)ccc4c3CCN1C(=O)[C@@H](CC(=O)NCc1cccc(C(F)(F)F)c1)C[C@@H]2C(=O)N1CCN(C(=O)c2ccco2)CC1 | . | i | . | . | . | .
O=C(CN1CCOCC1)NNc1nc(-c2ccccc2)c2cc(Br)ccc2n1 | i | i | -2 | 7* | 0.37 | i
Cc1cccc(C(=O)NNC(=O)c2ccc3ccccc3c2)c1 | . | i | . | . | . | .
Cc1cc(CN(C)Cc2ccc(OCC(O)CN(C)Cc3ccccc3)cc2)on1 (configuration not stated) | i | i | -11 | i | -3.2 | i
Cc1cc(C)nc(Nc2ccccc2F)n1 | i | i | 1 | i | -1.6 | i
Cc1ccc(-n2ncc3c2CCCC3NC(=O)c2ccoc2)cc1C (configuration not stated) | i | i | -8 | i | -1.4 | i
Cc1ccc(Nc2cc(C)nc(NCc3ccccc3)n2)cc1 | i | i | -31 | i | -5.5* | i
CC(=O)c1ccc(-n2nncc2-c2ccc([N+](=O)[O-])cc2)cc1 | i | i | 5.5* | i | -0.54 | i
Cc1ccc(-n2ncc3c(SCc4ccccc4)ncnc32)cc1 | i | i | 8.6* | i | -0.01 | i
Cc1oc(-c2ccccc2)nc1C(=O)Nc1nccs1 | i | i | -13 | i | -2.8 | i
